Measured values: the RNAGym collection of RNA variant scans (doi:10.1126/science.aae0568)
Variants at the floor of the assay were thinned out.

B1: tRNA (parent)
chain: GUUCCGUUGGCGUAAUGGUAACGCGUCUCCCUCCUAAGGAGAAGACUGCGGGUUCGAGUCCCGUACGGAACG

Variants of: B1
Assay: yeast fitness relative to wild type (ratio to wild type); higher = fitter; tRNA-Arg(CCU), competitive growth, 37 C, YPD
Outline: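 Variants of the tRNA-Arg(CCU) gene, chemically synthesised with a 3% per-site mutation rate at 69 sites, were placed at the native genomic locus in Saccharomyces cerevisiae. The pooled strains were competed in YPD at 37°C for 24 hours in six parallel replicates. Gene amplicons from the start population and from each end population were read by 100-nucleotide paired-end sequencing. Darwinian fitness relative to wild type came from changes in genotype frequencies; genotypes needed ≥ 100 starting reads, and estimates < 0.5 were set to 0.5.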

Row | Variant | yeast fitness
1 | G17C C22U C49G | ≤ 0.5
2 | G17A G18A A42C C55U | 0.508
3 | U16C U26A G67C | 0.657
4 | G17A C31G C49G | ≤ 0.5
5 | G17C A20U C33G A70U | ≤ 0.5
6 | U16G U26A C34U G50A | 0.552
7 | U16G A37G G51C C62G | ≤ 0.5
8 | U16G G68A | 0.967
9 | U16C U19A C29U | 0.615
10 | U16G G23C U35C | 0.655
11 | G17A C66A | 0.647
12 | G17A U32A G67C | 0.6
13 | G17A G68C | 0.928
14 | G17A G68A | 0.81
15 | G17A C30G A45G C61G | ≤ 0.5
16 | U16C U53A | 0.611
17 | G17A C29U U35G A37C G38C A65C | ≤ 0.5
18 | G17C C22G U26C U47A C66G | ≤ 0.5
19 | G17C A70U | 0.713
20 | G17C A70C | 0.751
21 | G17C A70G | 0.616
22 | U16C U28C G52C | ≤ 0.5
23 | G17C A57G | 0.68
24 | G17A A36U C46U | ≤ 0.5

Row | Variant | yeast fitness
25 | G17A A20C G25A | 0.506
26 | U16G C31G G48C A57U | ≤ 0.5
27 | G17A G25C A65C | 0.611
28 | U16G G44A C62U | 0.652
29 | U16G U32G C46U C49U | ≤ 0.5
30 | U16G C31G C61A C66U | ≤ 0.5
31 | G17A A45G A65U | 0.559
32 | U16G C22G U47G | 0.557
33 | G17A C55G | ≤ 0.5
34 | G17A C55A | 0.547
35 | G17A A70U | 0.864
36 | U16G G56C | ≤ 0.5
37 | G17A C31U A42C | 0.582
38 | G17A G52A | 0.549
39 | G17A U19A C30U G67A | ≤ 0.5
40 | U16G C62U A70C | 0.565
41 | G17A C60G | 0.586
42 | G17C A21G C27U C33G A42U | 0.621
43 | G17A C31G G68A | ≤ 0.5
44 | G17C A43U | 0.589
45 | G17C A20C C34A U47A A57U | ≤ 0.5
46 | U16C U32G C34G U53A G63C | ≤ 0.5
47 | G17A U32C | 0.704
48 | G17A U32G | 0.572

Row | Variant | yeast fitness
49 | U16C G51A A65U A70G | ≤ 0.5
50 | U16G G39A A45C C61A A69U | ≤ 0.5
51 | G17A C31U | 0.74
52 | G17C A20C C49U G52A C61A C62G | ≤ 0.5
53 | U16G C31A C60A G67A | 0.678
54 | U16G A45U | 0.969
55 | U16G A45G | 1
56 | G17C C22G C30U G41C | 0.612
57 | G17A C61U C66U | 0.599
58 | G17A C22A G25A | 0.501
59 | U16G G18C A21U | 0.59
60 | U16G C29U C55G | ≤ 0.5
61 | G17A A20G U28A U35A A70C | ≤ 0.5
62 | G17A C30G C46U G63C C66U | ≤ 0.5
63 | G17A A20G G41A | 0.593
64 | G17A A37C G58A | 0.551
65 | G17A C33G C66U | ≤ 0.5
66 | U16G G25C C46U G50A | 0.581
67 | G17A A21C | 0.67
68 | U16G G23A A40U | ≤ 0.5
69 | G17A C31U A70C | 0.658
70 | G17C C22G | 0.619
71 | G17A C62U | 0.736
72 | G17A C62A | 0.558

Row | Variant | yeast fitness
73 | G17A A42U U59C | ≤ 0.5
74 | U16C U59A C62A G67C | ≤ 0.5
75 | U16G A65U | 0.876
76 | G17C A37G G56C | ≤ 0.5
77 | U16G A20U G38A G67A A69U | ≤ 0.5
78 | G17A C30A C66U A70G | ≤ 0.5
79 | G17C A37U A42U C49G G51A C61U | ≤ 0.5
80 | G17A C33G A40U A45G A65G | ≤ 0.5
81 | G17A A40C | 0.668
82 | U16G U19G C29G G50C C66U | ≤ 0.5
83 | G17A C31A U32A | 0.62
84 | U16C G18C A42G | ≤ 0.5
85 | G17A A20C C24U | 0.562
86 | G17A G56A C66U | 0.678
87 | U16C U54A C66U | ≤ 0.5
88 | U16G G39C A42U U54C C55G U64A | ≤ 0.5
89 | U16C U28C A37C G56A U59C | ≤ 0.5
90 | U16G C34U A40G A43G C62A A69C | ≤ 0.5
91 | G17A A45U G52A A70U | 0.535
92 | G17C A20G C46A C60U | ≤ 0.5
93 | G17A C46U | 0.878
94 | G17A C46G | 0.712
95 | G17A C33U A43U A57G G67U | ≤ 0.5
96 | U16C G68C | 0.834

Row | Variant | yeast fitness
97 | U16C G68A | 0.767
98 | G17A C22U U28C U54G A57C | ≤ 0.5
99 | U16G U47A U54A A57U U64A A69U | 0.678
100 | G17A A65U | 0.805
101 | U16G A20C G41A C55U | ≤ 0.5
102 | U16C G67C | 0.861
103 | U16C U47A G52A | ≤ 0.5
104 | U16C G25C C34U U64G | 0.585
105 | G17C A21C U28C C60A A65G | ≤ 0.5
106 | U16G C62U | 0.853
107 | U16G A21G C30U A37C | ≤ 0.5
108 | G17C A36G C66U A69C | 0.803
109 | G17A U64C | 0.878
110 | G17A A21G C49U C60A G63A | 0.529
111 | G17A A69C A70C | 0.588
112 | G17A G50C | 0.647
113 | U16C U19A U47A C61A | 0.792
114 | G17C A42C G68A | ≤ 0.5
115 | U16G A21U A40C G58C A65C C66G | 0.515
116 | U16G G18C U59A A65U | 0.687
117 | U16G A42U | 0.994
118 | U16G A40G | 0.935
119 | G17A G18C | 0.63
120 | G17A G18A | 0.65

Row | Variant | yeast fitness
121 | G17A A45U G52A | ≤ 0.5
122 | U16G G48A | 0.903
123 | G17A C22U A45G C46U A69U | 0.603
124 | G17A C33G A36G G63A | ≤ 0.5
125 | U16C G18C C24U A40U C55U U59A | ≤ 0.5
126 | U16G C49U G63A | 0.994
127 | U16C U26C A40C A43G G44A | ≤ 0.5
128 | G17C C22G C30U G41C C46U | 0.708
129 | G17A C31U U54G | 0.639
130 | G17A U19A C24U G25C | ≤ 0.5
131 | U16G A43U G50C | 0.576
132 | U16G A36U | 0.589
133 | U16G C24U U28C A36C U59C A65C | ≤ 0.5
134 | U16G U32C | 0.915
135 | G17C A69U | 0.624
136 | G17C A69C | 0.658
137 | G17A C31A G48C | ≤ 0.5
138 | U16G C34G A42G C49G U64A | ≤ 0.5
139 | U16G C22G A37G A43G G68A | ≤ 0.5
140 | G17A C22A A36G A45C C46U | ≤ 0.5
141 | U16C G44A | 1.06
142 | G17C A21G U59G A65C | ≤ 0.5
143 | G17A U19C | 0.95
144 | U16C G50A | 0.799

Row | Variant | yeast fitness
145 | U16C U35C | 0.609
146 | U16G C29U | 0.806
147 | U16C U28C C55U A57C G58A | ≤ 0.5
148 | U16C G51A A65U | 0.572
149 | U16G C22G U32C | 0.767
150 | G17A G56C G58C G63A | ≤ 0.5
151 | U16C U26C | 0.884
152 | U16C U26A | 0.973
153 | U16G G63A | 0.937
154 | U16C G63A | 0.884
155 | G17A A40U G52A C60U G63C | ≤ 0.5
156 | U16G U28A A42U U54A | ≤ 0.5
157 | G17A C22A C31A C33A C49A | 0.573
158 | G17A C31G G48A | ≤ 0.5
159 | G17A G41C A43G G58C | ≤ 0.5
160 | U16C G18A C24G A45U | ≤ 0.5
161 | U16G A37U A45C | ≤ 0.5
162 | G17A U54A | 0.566
163 | G17A A21G U26C C62U | ≤ 0.5
164 | U16G C61U A69C | 0.644
165 | G17A A21C C29G A70U | ≤ 0.5
166 | U16C U47A C49A C62U | 0.778
167 | U16G C22U G25A | ≤ 0.5
